Experimental data from ChEMBL document CHEMBL3526154, “Metabolism, pharmacokinetics, tissue distribution, and stability studies of the prodrug analog of an anti-hepatitis B virus dinucleoside phosphorothioate” (Drug Metab Dispos, 2012).

How the values were obtained:
Set-up in all cases: dose 10 mg/kg, route intravenous
Conditions in all cases: in vivo
[1] = Drug excretion in female Sprague-Dawley rat urine at 10 mg/kg, iv administered as bolus dose measured at 0 to 24 hrs post-dose by liquid scintillation counting analysis; type: ADME, organism-based
How it was run: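 Single [³⁵S]-prodrug dose to rats, i.v. tail-vein bolus (PEG 400/saline vehicle) or oral gavage (citric acid buffer pH 2.5), 5 ml/kg. Urine and feces collected ~1, 4 and 24 h postdose. Radioactivity counted by liquid scintillation and expressed as % of administered dose. Mean and S.D. from nine rats per sex.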

Rattus norvegicus [2] = assay: Cmax in female Sprague-Dawley rat at 10 mg/kg, iv administered as bolus dose by liquid scintillation counting analysis; type: ADME, organism-based
How it was run: (§1)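 Single dose of [³⁵S]-labelled prodrug to rats, i.v. tail-vein bolus in 25% PEG 400/75% saline or oral gavage in 0.05 M citric acid buffer pH 2.5, 5 ml/kg. Retro-orbital blood into EDTA at 1, 4 or 24 h; plasma by centrifugation. Radioactivity by liquid scintillation counting as µg-Eq/ml. Noncompartmental sparse-sampling analysis gives Cmax and AUC; nine rats per sex.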

Rattus norvegicus [3] = assay: AUC in female Sprague-Dawley rat at 10 mg/kg, iv administered as bolus dose by liquid scintillation counting analysis; type: ADME, organism-based, Plasma; how it was run: as §1
Heart = assay: Drug uptake in Sprague-Dawley rat heart at 10 mg/kg, iv administered as bolus dose measured at 1 to 24 hrs post-dose by liquid scintillation counting analysis; type: ADME, organism-based
How it was run: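 Single i.v. tail-vein bolus or oral gavage of [³⁵S]-prodrug to rats, 5 ml/kg. Euthanised by i.p. pentobarbital overdose at 1, 4 or 24 h. Retro-orbital blood collected; liver, lung, kidney, heart, brain and spleen frozen. Tissues homogenised, solubilised and counted by liquid scintillation. Radioactivity given as µg-Eq/g and % of dose.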

Compound `CO[C@@H]1[C@H](OP(=O)(OC[C@H]2O[C@@H](n3cnc4c(N)ncnc43)C[C@@H]2O)[35S]COC(=O)OC(C)C)[C@@H](CO)O[C@H]1n1ccc(=O)[nH]c1=O` (some centres undefined) has a Drug excretion [1] of 58.94%, a Cmax (Rattus norvegicus [2]) of 4.49 ugequiv/ml and an AUC (Rattus norvegicus [3]) of 35.21 ugequiv.h/ml. The Drug uptake (Heart) was “<= 0.5%”.
